In ChEMBL document CHEMBL2163314, “Potent aminocyclitol glucocerebrosidase inhibitors are subnanomolar pharmacological chaperones for treating gaucher disease” (J Med Chem, 2012):
Active and inactive are the calls of the source. The calls are words filed in the database; no cut-off is given here.

Assays:
[1] = molecular target: Lysosomal alpha-glucosidase (Homo sapiens) (UniProt P10253); experiment: Inhibition of lysosomal alpha-glucosidase in human fibroblast at 50 uM after 24 hrs
Method in brief: (§1)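 Wild-type human fibroblasts (DMEM, 10% FBS, passages 14–30) were plated overnight, then exposed to compound in fresh medium for 24 h at 37 °C, 5% CO2. Lysosomal enzyme activity was then assayed in intact monolayers after the medium was removed. Triplicate determinations.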

Saccharomyces cerevisiae = experiment: Inhibition of bakers yeast alpha-glucosidase at100 uM
[2] = molecular target: T1, Lysosomal acid glucosylceramidase (Homo sapiens, UniProt P04062); experiment: Competitive inhibition of recombinant Imiglucerase using 4-methylumbelliferyl-beta-D-glucopyranoside as substrate preincubated for 30 mins before substrate addition at pH 5.2 by Dixon plot assay
T1 sequence (P04062 whole entry): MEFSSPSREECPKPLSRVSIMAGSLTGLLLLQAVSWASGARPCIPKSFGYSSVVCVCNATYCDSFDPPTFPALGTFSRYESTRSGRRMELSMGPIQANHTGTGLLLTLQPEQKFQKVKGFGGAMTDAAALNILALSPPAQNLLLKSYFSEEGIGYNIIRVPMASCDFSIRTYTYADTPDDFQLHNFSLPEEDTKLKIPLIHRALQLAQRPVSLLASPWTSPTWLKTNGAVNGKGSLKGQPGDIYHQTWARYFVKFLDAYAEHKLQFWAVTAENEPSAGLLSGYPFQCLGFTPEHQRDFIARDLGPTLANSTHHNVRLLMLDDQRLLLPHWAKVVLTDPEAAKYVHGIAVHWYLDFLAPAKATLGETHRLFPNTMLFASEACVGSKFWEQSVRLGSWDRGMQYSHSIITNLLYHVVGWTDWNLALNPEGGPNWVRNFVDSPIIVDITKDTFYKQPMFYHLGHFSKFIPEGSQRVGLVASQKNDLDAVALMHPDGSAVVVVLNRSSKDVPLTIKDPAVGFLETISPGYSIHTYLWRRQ

[3] = molecular target: T1, Lysosomal acid glucosylceramidase; experiment: Binding affinity to recombinant imiglucerase using 4-methylumbelliferyl-beta-D-glucopyranoside as substrate preincubated for 30 mins before substrate addition by Dixon plot assay
[4] = molecular target: T2, Beta-galactosidase (Homo sapiens) (UniProt P16278); experiment: Inhibition of lysosomal beta-galactosidase in human fibroblast at 50 uM after 24 hrs; method in brief: as §1
T2 sequence (whole entry): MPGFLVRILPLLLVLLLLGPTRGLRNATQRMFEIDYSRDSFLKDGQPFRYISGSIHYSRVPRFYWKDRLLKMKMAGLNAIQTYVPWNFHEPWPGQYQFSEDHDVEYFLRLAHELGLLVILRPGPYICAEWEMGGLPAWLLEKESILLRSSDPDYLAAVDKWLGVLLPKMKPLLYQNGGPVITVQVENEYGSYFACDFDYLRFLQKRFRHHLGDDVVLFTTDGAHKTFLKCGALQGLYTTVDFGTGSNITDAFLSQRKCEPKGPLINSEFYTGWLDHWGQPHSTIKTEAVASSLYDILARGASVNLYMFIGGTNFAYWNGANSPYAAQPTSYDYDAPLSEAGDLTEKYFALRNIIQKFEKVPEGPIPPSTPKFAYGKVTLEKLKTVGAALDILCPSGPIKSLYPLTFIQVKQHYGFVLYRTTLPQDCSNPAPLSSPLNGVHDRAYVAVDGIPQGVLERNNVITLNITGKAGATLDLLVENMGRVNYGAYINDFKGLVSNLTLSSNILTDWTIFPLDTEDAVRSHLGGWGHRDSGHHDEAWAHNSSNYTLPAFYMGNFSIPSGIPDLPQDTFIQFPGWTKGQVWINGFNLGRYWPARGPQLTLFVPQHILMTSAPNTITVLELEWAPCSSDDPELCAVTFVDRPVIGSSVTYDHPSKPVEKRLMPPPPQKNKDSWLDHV

[5] = molecular target: T3, Non-lysosomal glucosylceramidase (Mus musculus) (UniProt Q69ZF3); experiment: Inhibition of GBA2 activity in mouse tissue homogenate at 50 uM
T3 sequence (whole entry): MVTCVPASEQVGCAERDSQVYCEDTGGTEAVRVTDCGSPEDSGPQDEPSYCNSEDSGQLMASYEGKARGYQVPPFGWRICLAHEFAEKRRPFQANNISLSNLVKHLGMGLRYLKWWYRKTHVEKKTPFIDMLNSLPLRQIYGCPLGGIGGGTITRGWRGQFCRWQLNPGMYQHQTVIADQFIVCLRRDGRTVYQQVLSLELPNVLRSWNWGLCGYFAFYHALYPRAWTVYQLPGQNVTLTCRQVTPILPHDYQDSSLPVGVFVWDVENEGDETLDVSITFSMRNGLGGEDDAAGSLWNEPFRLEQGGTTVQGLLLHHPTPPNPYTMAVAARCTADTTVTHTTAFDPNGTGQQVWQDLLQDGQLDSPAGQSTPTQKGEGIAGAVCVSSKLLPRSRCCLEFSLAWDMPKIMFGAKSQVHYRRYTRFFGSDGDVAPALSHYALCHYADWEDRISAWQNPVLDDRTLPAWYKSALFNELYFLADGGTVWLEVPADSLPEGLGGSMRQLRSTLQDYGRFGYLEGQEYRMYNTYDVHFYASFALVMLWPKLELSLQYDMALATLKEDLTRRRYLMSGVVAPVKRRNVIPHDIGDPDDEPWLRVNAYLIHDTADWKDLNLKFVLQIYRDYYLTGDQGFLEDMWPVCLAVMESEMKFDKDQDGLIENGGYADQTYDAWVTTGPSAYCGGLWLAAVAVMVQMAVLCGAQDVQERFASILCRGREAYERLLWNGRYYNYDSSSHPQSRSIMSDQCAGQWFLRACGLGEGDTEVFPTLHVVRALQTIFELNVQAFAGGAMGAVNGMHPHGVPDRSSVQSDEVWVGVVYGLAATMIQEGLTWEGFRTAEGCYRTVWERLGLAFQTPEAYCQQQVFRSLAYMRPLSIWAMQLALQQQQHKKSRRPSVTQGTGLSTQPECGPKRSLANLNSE
Method in brief: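 Mouse tissue homogenates were used to separate nonlysosomal GBA2 from lysosomal GCase β-glucosidase activity. Compounds were screened at 50 and 5 μM with 3 mM substrate. Two independent experiments, each run in duplicate.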

[6] = molecular target: T4, Lysosomal acid glucosylceramidase (Homo sapiens) (UniProt P04062); experiment: Inhibition of lysosomal beta-glucosidase in human fibroblast using 4-methylumbelliferyl-beta-D-glucopyranoside as substrate preincubated at 5 uM for 24 hrs before substrate addition measured after 2 hrs by fluorimetry
T4 sequence (whole entry): T1 sequence (P04062 whole entry)
Method in brief: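 Wild-type human fibroblasts (DMEM, 10% FBS; passages 14–30) plated overnight, then compound in fresh medium for 24 h at 37 °C, 5% CO2. Intact washed monolayers given PBS plus 200 mM acetate pH 4.0 and 5 mM 4-MU-β-glucoside, 37 °C for 2 h. Stopped by lysis in glycine/NaOH pH 10.6. Fluorescence at 355/460 nm; triplicate.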

[7] = Stabilization of recombinant imiglucerase at 1 uM at 48 degC after 60 mins by fluorimetry relative to incubation at 37 degC
Method in brief: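 Imiglucerase (2 mg/mL aliquots) heated at 48 °C with compound, three concentrations. At set times, residual activity measured with 4 mM 4-MU-β-glucoside (McIlvaine pH 5.2, Triton X-100, taurocholate) after acetate-phosphate pH 5.0, 10 min at 37 °C. Read at 355/460 nm. Ratio is relative enzymatic activity, inhibitor vs control, taken at 60 min. Activity relative to unheated (37 °C) enzyme; triplicate.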

SMILES | inhibition [1] | inhibition (Saccharomyces cerevisiae) | IC50 [2] [nM] | Ki [3] [nM] | inhibition [4] | inhibition [5] | inhibition [6] [%] | Ratio [7]
CCCCCCCCCN[C@H]1[C@H](O)[C@@H](O)[C@H](O)[C@@H](O)[C@@H]1OC.Cl | inactive | inactive | 4400 | 1580 | inactive | Active |  | 
CCCCCCCCCN[C@@H]1[C@H](O)[C@@H](O)[C@H](O)[C@@H](O)[C@@H]1O | inactive | inactive | 52600 | 17900 | inactive | 92% |  | 
CCCCCCCCCN[C@H]1[C@H](O)[C@@H](O)[C@H](O)[C@@H](O)[C@H]1OC.Cl | inactive | inactive | 130 | 53 | inactive | Active | > 39 | 2
CCCCCCCCCN[C@H]1[C@H](O)[C@@H](O)[C@H](O)[C@@H](O)[C@@H]1O | inactive | inactive | 3900 | 1900 | inactive | Active |  | 
CCCCCCCCCN[C@H]1[C@H](O)[C@@H](O)[C@H](O)[C@@H](O)[C@@H]1OCCCCCCCCC.Cl |  | inactive | 670 | 280 |  | Active | > 39 | 5.2
CCCCCCCCCN[C@@H]1[C@H](O)[C@H](O)[C@@H](O)[C@H](O)[C@H]1O.Cl | inactive | inactive | 80 | 32 | inactive | Active | > 39 | 5
CCCCCCCCCO[C@H]1[C@@H](N)[C@H](O)[C@@H](O)[C@H](O)[C@H]1O.Cl | inactive | inactive | 450 | 130 | inactive | Active | > 39 | 2.2
CCCCCCCCCN[C@H]1[C@H](O)[C@@H](O)[C@H](O)[C@@H](O)[C@H]1OCCCCCCCCC.Cl |  | inactive | 4 | 1 |  | Active | > 39 | 29
CCCCCCCCCN(CCCCCCCCC)[C@@H]1[C@H](O)[C@H](O)[C@@H](O)[C@H](O)[C@H]1O.Cl |  | inactive | 1720 | 820 |  | Active | > 39 | 1.2
